In the EternaBench riboswitch data:

System: MS2 coat protein
Experiment: apparent Kd, MS2 coat protein; higher = weaker binding; RNA-MaP array
How it was run: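 Fluorescently labeled MS2 coat protein, from 1.5 nM to 3 μM, was incubated at room temperature with designed RNAs transcribed on an Illumina sequencing chip from sequenced DNA templates. Times ran from 0.8–1.5 h at the lowest concentrations to 10–20 min at the highest, in Tris-HCl pH 7.5 buffer with KCl, MgCl2, BSA, DTT, tRNA and Tween20, with or without input ligand. Each apparent Kd is the median of per-cluster binding-curve fits, and designs with fewer than 10 measured clusters were excluded.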

[1] = designed as: OFF switch for tryptophan, no ligand
[2] = ligand present: tryptophan, designed as: OFF switch for tryptophan
[3] = designed as: ON switch for flavin mononucleotide, no ligand
[4] = ligand present: flavin mononucleotide, designed as: ON switch for flavin mononucleotide
[5] = designed as: OFF switch for flavin mononucleotide, no ligand
[6] = ligand present: flavin mononucleotide, designed as: OFF switch for flavin mononucleotide
[7] = designed as: OFF switch for theophylline, no ligand
[8] = ligand present: theophylline, designed as: OFF switch for theophylline

## CUCUUGGCCGCAGUACGUUUAUAGACCUAUCGAGGACCGGUACGGCCGCCACUCGGUUAGUCACAUGAGGAUCACCCAUGUGUCC
[1]
  apparent Kd: 0.0177 µM
[2]
  apparent Kd: 0.0299 µM

## CUGCAGACCCAGAAGGUUCACAUGAGGAUCACCCAUGUGCCUAUCAAUAAGUAAGGUAAAGGCUGAAAGGAUAUGGGUAAAGGA
[3]
  apparent Kd: 0.0107 µM
[4]
  apparent Kd: 0.00847 µM

## CUGCCACGAACGGCCGCCACUUACAUGAGGAUCACCCAUGUGCCUGCGCACAAAGAAUGUCAAGAAAGGACCGGGUUCAAAUAGU
[1]
  apparent Kd: 0.0613 µM
[2]
  apparent Kd: 0.0668 µM

## CUGCUCUGUACUGAAGGAGAUACAUGAGGAUCACCCAUGUGCAGAAGGUGCUCAUUAAUAAUCGGCAAGGAUAUGCGGGCUUGA
[3]
  apparent Kd: 0.925 µM
[4]
  apparent Kd: 0.39 µM

## CUUGUACAUGAGGAUCACCCAUGUGUCCGUAUCAAAGGAUAUAGCAUAUUCGCAGUGGUGCUAGAAGGUUGUAUAC
[3]
  apparent Kd: 0.0209 µM
[4]
  apparent Kd: 0.0105 µM

## CUUUGUGGCCAAGGAUAUCCUGGCACAGUACAUGAGGAUCACCCAUGUCGAAGACAUGGUCGUACGGAGAAGGUGGGCACCCUC
[3]
  apparent Kd: 0.511 µM

## GAAAGGUGAGGAUAUACAUGAGGAUCACCCAUGUGUAGAAAUAGAAAGAAAAUCUCAAGUAGAAGGCACAAACA
[5]
  apparent Kd: 0.0113 µM
[6]
  apparent Kd: 0.0137 µM

## GAAAUACAUGAGGAUCACCCAUGUCAGGAUAUCGGUGAGAAAGAGCAUCUCUGCGGCCCGAGAAGGGACACAGG
[5]
  apparent Kd: 0.0645 µM
[6]
  apparent Kd: 0.0518 µM

## GACAAAAUGGUAGGAUAUGCUUGGUCUUGAUCAGCAGAAGGACCACAUGAGGAUCACCCAUGUGCAGUGAUUCUGGGAGCUCGC
[5]
  apparent Kd: 0.0553 µM
[6]
  apparent Kd: 0.0933 µM

## GACAGAAGGUAGAAGGUGGUUCUCCUCACCCACUUUGAGGACAUGAGGAUCACCCAUGUCAAAACCAAGGAUAUACUACGUCGU
[3]
  apparent Kd: 0.0897 µM
[4]
  apparent Kd: 0.0182 µM

## GACCAUCACCAGAAGGUCCUCCACCAGCGAGAUCCGACAUGAGGAUCACCCAUGUACUGUGGAUGGAAGGAUAUGGAAGGCUCU
[5]
  apparent Kd: 0.0469 µM
[6]
  apparent Kd: 0.116 µM

## GACGGGCCUAUUGAUACCAGACCUAGUGACAACAUGAGGAUCACCCAUGUGACGGCAAAAGUCCCUUGGCAGCAAGUAGAAAUAA
Designed as: ON switch for theophylline, no ligand
  apparent Kd: 0.0126 µM
Ligand present: theophylline, designed as: ON switch for theophylline
  apparent Kd: 0.0123 µM

## GAGCGCAGUUUACAACAUACUAACACAGAUACCAGAAAUUUUAUGUUCCCUUGGCAGCUGACAACAUGAGGAUCACCCAUGUGCU
[7]
  apparent Kd: 0.0171 µM
[8]
  apparent Kd: 0.0177 µM

## GAUAAAGCAGGAUAUACAUACCGGCCAUGACUAAAAGAAGGACAUGAGGAUCACCCAUGUAGAAGGGCUUAAAA
[5]
  apparent Kd: 0.0157 µM
[6]
  apparent Kd: 0.0305 µM

## GAUAGGUGAGGAUAUGUGAGUGAUCACAUGAGGAUCACCCAUGUUGACUCAUGUUGGCUUACAGAAGGCACAGGAA
[5]
  apparent Kd: 0.137 µM
[6]
  apparent Kd: 0.0972 µM

## GAUCCGUACCAGACCUUCAAUGGACUCAGUCGAGGACCGGUACGGCCGCCACUCGGAGAAGAACAUGAGGAUCACCCAUGUGAUG
[1]
  apparent Kd: 0.0363 µM
[2]
  apparent Kd: 0.0538 µM

## GAUUAAAAGAUAGGAUAUUUUGAAAUCGUCACAUGAGGAUCACCCAUGUAUGGCCUGGGCAAUCAAAAGAAGGAUCUUUCUGAU
[5]
  apparent Kd: 0.0112 µM
[6]
  apparent Kd: 0.00684 µM

## GAUUGCGGUGUGAGGAUAUCUGUUUAACAAAAGCCAGAGAAGGCACAUGAGGAUCACCCAUGUAGAUGCCGGCC
[5]
  apparent Kd: 0.00838 µM
[6]
  apparent Kd: 0.0105 µM

## GCAAUUCUUGAGAAGGUCGUAGUGCGCAGACCAAAAGCACAUGAGGAUCACCCAUGUGAUCAAACGAAGGAUAUCACAGUAGAA
[5]
  apparent Kd: 0.0519 µM
[6]
  apparent Kd: 0.0493 µM

## GCCAAAAUACCCGAUACCAGUAUUAAUAGCACAACCUCACACAUGAGGAUCACCCAUGUAUACCCUUGGCAGCGGCCUAACAUAA
[7]
  apparent Kd: 0.0369 µM
[8]
  apparent Kd: 0.102 µM

## GCCCUGUGACUAGGAUAUGCCGGGAAACACAUCGCAGAAGGAGUCCACUCAUGUCGACAUGAGGAUCACCCAUGUACCAGGGUU
[5]
  apparent Kd: 0.0406 µM
[6]
  apparent Kd: 0.0299 µM

## GCCUCGAACUCAGGAUAUCAGAGAGGUUGCCGCUGAGAAGGGAGACAUGAGGAUCACCCAUGUACAGUCAUGACCGUCGAGUUG
[3]
  apparent Kd: 0.0658 µM
[4]
  apparent Kd: 0.084 µM

## GCGAAGCGAGGAUAUUAAUCCGUACACAUGAGGAUCACCCAUGUGAAUCAAUCAUGUGGUUAAGAAGGCGCGUGGG
[5]
  apparent Kd: 0.541 µM
[6]
  apparent Kd: 0.0732 µM

## GCGUGAGCGACGUGUCUUCCACAUGAGGAUCACCCAUGUCGCAGAAGGACUUGAAUCGUAUUAAAGUAGGAUAUGCGUAGGACG
[3]
  apparent Kd: 0.0383 µM
[4]
  apparent Kd: 0.029 µM

## GCUAUAUUUGAGAAGGGAGGAUGCUUCACAGAGCUUAGACCAGACAUGAGGAUCACCCAUGUGCCUCAGGAUAUCAAUAUCGAU
[3]
  apparent Kd: 0.0273 µM
[4]
  apparent Kd: 0.0085 µM

## GGAAAACCUCGAGGAUAUAGCACAUGAGGAUCACCCAUGUACCAUAAGUGUUGACAAAAGAGAGACUAGAAGGCGAAUCAAACC
[3]
  apparent Kd: 0.0131 µM
[4]
  apparent Kd: 0.0116 µM

## GGAACGAUCACUUCUUUAUCUAAGGCGGAUACCAGUCCUCGGUUUGACCCUUGGCAGCCGACAACAUGAGGAUCACCCAUGUUCU
[7]
  apparent Kd: 0.0156 µM
[8]
  apparent Kd: 0.0204 µM

## GGAAUCGGAUUAGAGGAUAUCGAUCUGUUAACAUGAGGAUCACCCAUGUGGACGCUUCAUUCGAACGAGAAGGCUAGAUGGACACC
[3]
  apparent Kd: 0.0238 µM
[4]
  apparent Kd: 0.0168 µM

## GGAGUGUGAGGAUAUGACGCGCCAGGCACACUUGAAUGCGCUCAGAAGGCACAUGAGGAUCACCCAUGUAAGCA
[5]
  apparent Kd: 0.00829 µM
[6]
  apparent Kd: 0.0133 µM

## GGAUUGAUAGGAUAUACAUAGAUGUAGGAGCCUUCACUCCCACAUGAGGAUCACCCAUGUAGAAGGAUCAGUAA
[5]
  apparent Kd: 0.0121 µM
[6]
  apparent Kd: 0.0236 µM

## GGGUUACUCUAUGAUACCAGUUCCAUGCCGAAACCUGUGUACAUGAGGAUCACCCAUGUGAACCCUUGGCAGCAUUAAUCAACUG
[7]
  apparent Kd: 0.0975 µM
[8]
  apparent Kd: 0.258 µM

## GGUCCAAUAGGAUAUACAUGAGGAUCACCCAUGUAAUGGAAGCUCGGGUUUUGGUACUGUAGAAGGAUUGGGAC
[5]
  apparent Kd: 0.0258 µM
[6]
  apparent Kd: 0.0409 µM

## GUAAAACUGUAAGGAUAUGAUGAACUUUAACCCUCAGAAGGAACACCACAUGAGGAUCACCCAUGUUAGGAAAGCAACUUGUUG
[3]
  apparent Kd: 0.0141 µM
[4]
  apparent Kd: 0.0138 µM

## GUAAACGCCACAGGAUAUUGGCAGAAUAAGGAGCAAGAAGGGUGGGAUAGAAUCACGUGAACAUGAGGAUCACCCAUGUGUGGA
[3]
  apparent Kd: 0.0553 µM
[4]
  apparent Kd: 0.038 µM

## GUACCGUAAACGGCCGCCACUGACAUGAGGAUCACCCAUGUGCUGGUGGUGCACAACCUCAGGUUCAGGACCGGGUUUCCGAGCU
[1]
  apparent Kd: 0.0251 µM
[2]
  apparent Kd: 0.055 µM

## GUACCUCAAGGAUAUGCCCGAUCUUACAUGAGGAUCACCCAUGUUGGCUCAGGGCUUAGGGCAGAAGGUGAGAAGU
[5]
  apparent Kd: 0.00638 µM
[6]
  apparent Kd: 0.00752 µM

## GUACCUCCUCAGAAGGCGCGUAGAGCCGGCACAUGAGGAUCACCCAUGUCGAGGCGAAAUGCAGGCGAGGAUAUGAAGGGUUUC
[3]
  apparent Kd: 0.00488 µM
[4]
  apparent Kd: 0.00492 µM

## GUCGCAUGAGGAUAUACAUGAGGAUCACCCAUGUAUCUACGCAUGGGAAGACACCAAUGUAGAAGGCAUCUCAA
[5]
  apparent Kd: 0.0642 µM
[6]
  apparent Kd: 0.0215 µM

## GUCGGUGCAGGAUAUCGAGGCGCCAACAUGAGGAUCACCCAUGUGUGUGAUCGGGUGCACCGAGAAGGGCACUUGC
[5]
  apparent Kd: 0.11 µM
[6]
  apparent Kd: 0.345 µM

## GUGAUGCCUUACACAUGAGGAUCACCCAUGUGGUGUAAGCGUAGAAGGUGAAUAUAUUCCAUAGUCAAGGAUAUACGAACAAUC
[5]
  apparent Kd: 0.0122 µM
[6]
  apparent Kd: 0.0115 µM

## UAACAUGAGGAUCACCCAUGUAACCAUCUCCAAGUCGGUAGGCAGGAUAUGUACAUAAUGGAAGAACAGAAGGGCCGGUCCGAG
[3]
  apparent Kd: 0.0311 µM
[4]
  apparent Kd: 0.0099 µM

## UAACGUAGCCGAGGAUAUAGUAGCGAUCAACAGAAACAUGAGGAUCACCCAUGUGCCACAAAAGACUAGAAGGCGGGCAACCCA
[3]
  apparent Kd: 0.0154 µM
[4]
  apparent Kd: 0.0112 µM
